Consider eleven compounds from ChEMBL document CHEMBL3244196, “Synthesis and analgetic activity of 1,2,3,4,5,6-hexahydro-1,6-methano-3-benzozocines” (J Med Chem, 1978).

The species entered for series [1] is Mus musculus. Kind of series: Analgesic activity in mouse by Eddy hot-plate method. Type of series: functional.
In series [2] the test system is Rhesus monkey. Kind of series: Toxicity in rhesus monkey assessed as physical drug dependence liability at 2 to 4 mg/kg by single dose suppression analysis. In kind it is organism-based, Macaca mulatta. Also on record: dose 2-4 mg/kg. The settings on record: in vivo. An outline of the steps:
(§1)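 Rhesus monkeys addicted to morphine; single-dose suppression study scoring whether the test dose supports morphine dependence, i.e. suppresses withdrawal signs. Dose range 2-4 or 2-8 mg/kg, as given in each line.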

Series [3] has as its system Rhesus monkey. Kind of series: Psychotomimetic activity in morphine-dependent nonwithdrawn rhesus monkey assessed as antagonist activity by measuring precipitation of withdrawal symptoms at 2 to 4 mg/kg. Also on record: dose 2-4 mg/kg. Type of series: organism-based, Macaca mulatta. The settings on record: in vivo.
The test system of series [4] is Mus musculus. Kind of series: Analgesic activity in sc dosed mouse by Eddy hot-plate method. In kind it is functional.
Series [5] deals with Rhesus monkey. Kind of series: Psychotomimetic activity in morphine-dependent nonwithdrawn rhesus monkey assessed as antagonist activity by measuring precipitation of withdrawal symptoms at 2 to 8 mg/kg. Type of series: organism-based, Macaca mulatta. More on the design: dose 2-8 mg/kg. The settings on record: in vivo.
Series [6] deals with Rhesus monkey. Description: Toxicity in rhesus monkey assessed as physical drug dependence liability at 2 to 8 mg/kg by single dose suppression analysis. More on the design: dose 2-8 mg/kg. The settings on record: in vivo. In kind it is organism-based, Macaca mulatta. An outline of the steps:
as §1

The structures appear in SMILES notation. Calls of active or inactive are those of the source. The calls are words filed in the database; no cut-off is given here.

With `c1ccc(CCN2CCC3CC(C2)c2ccccc23)cc1` (configuration not stated), the ED50 – broadly, the dose at which the effect has come halfway, by size or by number of responders – in the series filed under Mus musculus [1] turned out to be 8.8 mg/kg.

On to `C=CCN1CCC2CC(C1)c1ccccc12` (configuration not stated), for which the ED50 in the series filed under Mus musculus [1] was determined as 19.4 mg/kg.

Regarding `CN1CC[C@@H]2CC1Cc1ccc(O)cc12`, it took a dose of 4.5 mg/kg to reach the 50% effect level in the series listed under Mus musculus [1] (ED50).

`COc1ccc2c3c1O[C@H]1[C@@H](O)C=C[C@H]4[C@@H](C2)N(C)CC[C@@]341` [CODEINE] came in with an ED50 in the series filed under Mus musculus [1] of 7.5 mg/kg.

`CN1CCC2CC1Cc1ccccc12` (configuration not stated) displayed an ED50 in the series listed under Mus musculus [1] of 11.2 mg/kg.

`CN1CC[C@]23c4c5ccc(O)c4O[C@H]2[C@@H](O)C=C[C@H]3[C@H]1C5` [MORPHINE] yielded an ED50 in the series filed under Mus musculus [1] of 1.2 mg/kg.

For `CN1CCC2CC(C1)c1ccccc12` (configuration not stated), the ED50 in the series filed under Mus musculus [1] worked out at 4.2 mg/kg; with Mus musculus [4] it was 8.2 mg/kg. For the same compound, the Activity result in the series with Rhesus monkey [2] and in the series on Rhesus monkey [3] was “Non-toxic” in each case.

`c1ccc2c(c1)C1CCNCC2C1` (configuration not stated): the ED50 in the series listed under Mus musculus [1] is 4.9 mg/kg; with Mus musculus [4], 6.1 mg/kg. The Activity result with Rhesus monkey [5] and in the series with Rhesus monkey [6] was “Non-toxic” each time.

Turning to `CC(C)=CCN1CCC2CC(C1)c1ccccc12` (configuration not stated), in the series listed under Mus musculus [1], the ED50 entry was “inactive”.

On to `CC1CCN(C)CCc2ccc(O)cc21` (configuration not stated), for which the 50% effective dose (ED50) in the series filed under Mus musculus [1] was found to be 12.5 mg/kg.

With `CCCN1CCC2CC(C1)c1ccccc12` (configuration not stated), the ED50 in the series filed under Mus musculus [1] was determined as 16.2 mg/kg.
